# Assay results reported in paper PMC10975586 (ACS Omega, 2024).
# Values joined by “and” are separate entries in the source; they are usually repeats but may differ in a detail not shown here. Equal values may be shown once. “Also recorded” adds a separate entry of the source. Read-outs that look alike come from different tables or passages of the source.
# Experiments:
# jack bean (JB) urease = jack bean (JB) urease (Canavalia ensiformis, UniProt P07374); assay: Urease inhibitory assay; format: biochemical; conditions: for inhibition at 250 µM: read-out: inhibition (%) at 0.25 mM, JB urease; for inhibition at 250 µM / inhibition (%) at 0.25 mM: 0.25 mM, mean ± SEM, n = 3–4; for urease inhibitory profile (in words) / inhibition (%) at 0.25 mM: JB urease
# Sequence of jack bean (JB) urease (P07374 whole entry, looked up): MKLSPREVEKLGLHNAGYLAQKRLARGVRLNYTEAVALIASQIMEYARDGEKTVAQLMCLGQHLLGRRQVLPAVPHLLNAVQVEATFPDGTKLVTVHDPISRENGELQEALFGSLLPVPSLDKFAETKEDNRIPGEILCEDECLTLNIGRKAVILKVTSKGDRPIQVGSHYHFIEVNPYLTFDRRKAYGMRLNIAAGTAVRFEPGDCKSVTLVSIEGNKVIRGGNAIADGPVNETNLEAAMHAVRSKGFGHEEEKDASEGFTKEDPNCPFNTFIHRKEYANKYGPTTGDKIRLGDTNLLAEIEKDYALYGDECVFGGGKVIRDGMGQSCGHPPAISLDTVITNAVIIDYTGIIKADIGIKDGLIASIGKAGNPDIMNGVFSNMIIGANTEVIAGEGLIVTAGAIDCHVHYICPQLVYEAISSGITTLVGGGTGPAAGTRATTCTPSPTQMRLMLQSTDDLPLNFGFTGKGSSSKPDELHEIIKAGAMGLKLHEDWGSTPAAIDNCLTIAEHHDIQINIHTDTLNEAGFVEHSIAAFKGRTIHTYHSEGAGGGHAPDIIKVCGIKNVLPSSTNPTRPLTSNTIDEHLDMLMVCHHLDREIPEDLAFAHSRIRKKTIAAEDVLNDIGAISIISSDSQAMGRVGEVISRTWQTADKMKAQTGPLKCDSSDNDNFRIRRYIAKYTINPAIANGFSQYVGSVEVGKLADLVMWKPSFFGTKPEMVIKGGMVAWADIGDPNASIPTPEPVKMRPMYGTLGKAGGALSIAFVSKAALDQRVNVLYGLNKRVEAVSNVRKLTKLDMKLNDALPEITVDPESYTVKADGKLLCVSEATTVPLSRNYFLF
# JB urease enzyme = JB urease enzyme (Canavalia ensiformis, UniProt P07374); assay: Kinetic analysis of JB urease inhibition; format: biochemical, jack bean; conditions: for Vmax: in presence of the inhibitor
# Sequence of JB urease enzyme (P07374 whole entry, looked up): as above
# Summary of the method: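 Jack bean urease (1 unit/well) in 50 mM phosphate buffer pH 7.4 is preincubated with test compound for 10 min at 37 °C. Urea is added from a 50 mM solution and the reaction runs 15 min. Phenol-alkali reagent stops it, and A630 is read after 10 min. Mode of inhibition, Km, Vmax and Ki come from double-reciprocal plots and nonlinear regression (mean ± SEM, n = 3).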
SMILES,IC50 (jack bean (JB) urease),inhibition at 250 µM (jack bean (JB) urease),also measured
N[C@@H](C(=O)N[C@@H]1C(=O)N2C(C(=O)O)=C(Cl)CS[C@H]12)c1ccccc1 [cefaclor],62.9 ± 0.78 µM,92.4 ± 1.53%,–
CC1=C(C(=O)O)N2C(=O)[C@@H](NC(=O)[C@H](N)c3ccc(O)cc3)[C@H]2SC1 [cefadroxil],21.4 ± 0.64 µM,91.27 ± 0.85%,–
CC1=C(C(=O)O)N2C(=O)[C@@H](NC(=O)[C@H](N)c3ccccc3)[C@H]2SC1 [cefalexin],145.8 ± 0.37 µM,72.5 ± 0.94%,urease inhibitory profile (in words) (jack bean (JB) urease): poor inhibitory potential
CCN1CCN(C(=O)N[C@@H](C(=O)N[C@@H]2C(=O)N3C(C(=O)O)=C(CSc4nnnn4C)CS[C@H]23)c2ccc(O)cc2)C(=O)C1=O [cefoperazone],–,34.54 ± 0.26%,–
CC=CC1=C(C(=O)O)N2C(=O)[C@@H](NC(=O)[C@H](N)c3ccc(O)cc3)[C@H]2SC1 [cefprozil],–,–,inhibition (%) at 0.25 mM (jack bean (JB) urease): 42.76 ± 0.27%
CC1=C(C(=O)O)N2C(=O)[C@@H](NC(=O)[C@H](N)C3=CCC=CC3)[C@H]2SC1 [cefradine],226.8 ± 0.95 µM,54.9 ± 1.54%,–
CC(C)(O/N=C(\C(=O)N[C@@H]1C(=O)N2C(C(=O)[O-])=C(C[n+]3ccccc3)CS[C@H]12)c1csc(N)n1)C(=O)O [ceftazidime],123.6 ± 0.19 µM,–,inhibition (%) at 0.25 mM (jack bean (JB) urease): 76.94 ± 1.57% and 49.52 ± 1.78%
O=C(O)c1cn(C2CC2)c2cc(N3CCNCC3)c(F)cc2c1=O [ciprofloxacin],134.5 ± 0.52 µM,78.3 ± 0.85%,urease inhibitory profile (in words) (jack bean (JB) urease): weak enzyme inhibitors; urease inhibitory profile (in words) (jack bean (JB) urease; listed as Ciprofloxacin): weak urease inhibitions
CO/N=C1\CN(c2nc3c(cc2F)c(=O)c(C(=O)O)cn3C2CC2)CC1CN (stereo not shown) [gemifloxacin],16.5 ± 0.85 µM,92.5 ± 1.35%,–
C[C@H]1COc2c(N3CCN(C)CC3)c(F)cc3c(=O)c(C(=O)O)cn1c23 [levofloxacin],7.24 ± 0.29 µM,81.92 ± 0.62%,"Ki (JB urease enzyme): 4.91 µM; maximum velocity (JB urease enzyme; JB urease): 84.51 μm/min; type of inhibition (JB urease enzyme; JB urease): competitive inhibitors; Vmax (JB urease enzyme; JB urease): 84.51 µM/min; type of inhibition (JB urease enzyme; JB urease, listed as Levofloxacin): competitive inhibition"
COc1c(N2C[C@@H]3CCCN[C@@H]3C2)c(F)cc2c(=O)c(C(=O)O)cn(C3CC3)c12 [moxifloxacin],135.3 ± 0.39 µM,75.27 ± 0.74%,urease inhibitory profile (in words) (jack bean (JB) urease): weak urease inhibitions; also recorded: weak enzyme inhibitors
CC1COc2c(N3CCN(C)CC3)c(F)cc3c(=O)c(C(=O)O)cn1c23 (stereo not shown) [ofloxacin],13.2 ± 0.32 µM,83.67 ± 0.67%,Ki (JB urease enzyme): 5.43 µM; type of inhibition (JB urease enzyme; JB urease): competitive inhibition; also recorded: competitive inhibitors; Vmax (JB urease enzyme; JB urease): 86.62 µM/min
C[C@@H]1CN(c2c(F)c(N)c3c(=O)c(C(=O)O)cn(C4CC4)c3c2F)C[C@H](C)N1 [sparfloxacin],213.9 ± 0.32 µM,57.6 ± 0.62%,–
NC(N)=S [thiourea],–,–,"inhibition (%) at 0.25 mM (jack bean (JB) urease): 98.21 ± 0.18%; type of inhibition (JB urease enzyme; JB urease): competitive; Vmax (JB urease enzyme; JB urease): 110.1 µM/min; Ki (JB urease enzyme; JB urease, inhibitory constant): 19.7 µM"

# Now from value to compound, other results behind:
IC50 (jack bean (JB) urease),inhibition at 250 µM (jack bean (JB) urease),SMILES,also measured
78.65 ± 0.45 µM,73.3 ± 1.35%,CO/N=C(\C(=O)N[C@@H]1C(=O)N2C(C(=O)[O-])=C(C[N+]3(C)CCCC3)CS[C@H]12)c1csc(N)n1 [cefepime],–
215.5 ± 0.76 µM,68.5 ± 1.85%,C=CC1=C(C(=O)O)N2C(=O)[C@@H](NC(=O)/C(=N\OCC(=O)O)c3csc(N)n3)[C@H]2SC1 [cefixime],urease inhibitory profile (in words) (jack bean (JB) urease): poor inhibitory potential
27.4 ± 0.74 µM,81.9 ± 1.46%,CO/N=C(\C(=O)N[C@@H]1C(=O)N2C(C(=O)O)=C(COC(C)=O)CS[C@H]12)c1csc(N)n1 [cefotaxime],–
23.7 ± 0.82 µM,91.3 ± 1.86%,COCC1=C(C(=O)O)N2C(=O)[C@@H](NC(=O)/C(=N\OC)c3csc(N)n3)[C@H]2SC1 [cefpodoxime],–
–,32.41 ± 0.24%,CO/N=C(\C(=O)N[C@@H]1C(=O)N2C(C(=O)O)=CCS[C@H]12)c1csc(N)n1 [ceftizoxime],–
157.4 ± 0.42 µM,72.6 ± 0.98%,CO/N=C(\C(=O)N[C@@H]1C(=O)N2C(C(=O)O)=C(CSc3nc(=O)c(=O)[nH]n3C)CS[C@H]12)c1csc(N)n1 [ceftriaxone],urease inhibitory profile (in words) (jack bean (JB) urease): poor inhibitory potential
241.5 ± 0.87 µM,51.7 ± 1.56%,CO/N=C(\C(=O)N[C@@H]1C(=O)N2C(C(=O)O)=C(COC(N)=O)CS[C@H]12)c1ccco1 [cefuroxime],–
